The results in this text go back to the RNAGym collection of RNA variant scans (doi:10.1126/science.aae0568).

Variants at the floor of the assay were thinned out.

To fix the notation:
B1: tRNA (parent)
chain: GUUCCGUUGGCGUAAUGGUAACGCGUCUCCCUCCUAAGGAGAAGACUGCGGGUUCGAGUCCCGUACGGAACG

The variants in this series derive from B1. Kind of series: yeast fitness relative to wild type (ratio to wild type); higher = fitter; tRNA-Arg(CCU), competitive growth, 37 C, YPD. A digest of the protocol: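 For this measurement, the tRNA-Arg(CCU) gene was varied by chemical synthesis at a 3% per-site mutation rate across 69 sites, and each variant was placed at the native genomic locus in Saccharomyces cerevisiae. The pooled strains went through a 24-hour competition in YPD at 37°C in six parallel replicates, with amplicons from start and end populations read by 100-nucleotide paired-end sequencing. Darwinian fitness relative to wild type followed from the change in each genotype's frequency. Genotypes needed ≥ 100 starting reads, and estimates < 0.5 were set to 0.5.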
Turning to GUUCCGUUGGUGUAAUGGUAACGCGUCUCCCUCCUAAGGAGAAGACUGCGGGUUCGAGACCCGUAGGGAACG [C11U U59A C66G], the yeast fitness was at most 0.5.

Regarding GUUCCGUUGGCAUGAUGGUAACGGGUCUCCCUCCUAAGGUGAAGAAUGCGGCUUCGAGUCCCGUACGGAACG [G12A A14G C24G A40U C46A G52C], the yeast fitness is at most 0.5. The figure for GUUCCGUUGGCAUGAUGGUAACGCGUCUCCCUCCUAUGGAGAAGACUGCGGGUUCGAGUCCCGUACGGAACG [G12A A14G A37U] is 0.551; for GUUCCGUUGGCAUAAUGGUUACGCGUCUCCCUCCUAAGGAGCAGACUGCGGGUUCGAGUCCCGUACGAAACG [G12A A20U A42C G68A] it is 0.519; for GUUCCGUUGGCAUAAUGGUACCGAGUCUCCCUCCUAAGGAGAAGACUGCGGGUUCGAGUCCCGUACGGCACG [G12A A21C C24A A69C] it is 0.933. The figure for GUUCCGUUGGCAUAAUGGUGAUGCGUCUCCCUCCUAAGGAGAAGACUGCGGGUUCGAGUCCCGUACGGAACG [G12A A20G C22U] is at most 0.5; for GUUCCGUUGGCAUAAUGGUUUCGCGUCUCCCUCGUAAGGAGAAGACUGCGGGUUCGAGUCCCCUACGGAACG [G12A A20U A21U C34G G63C] it is at most 0.5; for GUUCCGUUGGCAUAUUGGUACCGCGUCUCCCUCCUAAGGAGAAGACUGUGGGUUCGAGUCCCGUACGGAACG [G12A A15U A21C C49U] it is at most 0.5. Under GUUCCGUUGGCAUAAUGGUCACGCGUCUCCCUCCUAAGGAGAAGACUGCGGGUUCGAGUCCCGUACGGUACG [G12A A20C A69U] stands 0.811. For GUUCCGUUGGCAUCAUGGUAACGCGUGUCCCUCCUAAGGAGAAGAGUGCGGGUUCGAGUCCCGUGCGGAACG [G12A A14C C27G C46G A65G], the yeast fitness was at most 0.5. The figure for GUUCCGUUGGCAUAAUGGUAGCGGGUCGCCCUCCUAAGGAGAAGAUUGCGGGUUCGAGUCCCGUACGGAACG [G12A A21G C24G U28G C46U] is 0.582. Turning to GUUCCGUUGGCAUCAUGGUAACGCGUCUCCCUCCUAAGGAGAAGACUGCCGGUUCGAGUCCCGUACGGAACG [G12A A14C G50C], the yeast fitness came out at 0.535. Under GUUCCGUUGGCAUUAUGGUAACGCGUCUCCCUCCUAAGGAGAAGACUGCGGGUACGUGUCCCGUACGGAACG [G12A A14U U54A A57U] stands at most 0.5; under GUUCCGUUGGCAUACUGGUAACGCGUCUCCCUCCUAAGGAGAAGUCUGCGGGUUCGAGUCCCGUACGGAACG [G12A A15C A45U], 0.87. As for GUUCCGUUGGCAUAUUGGUAACGCGUCUCCCUCCUAAGGAGAAGACUGCGGGUUCGAGUCCCGUACGGAACG [G12A A15U], the yeast fitness turned out to be 0.782. Under GUUCCGUUGGCAUAGUGGUAACGCGUCUCCCUCCUAAGGAGAAGACUGCGGGUUCGAGUCCCGUACGGAACG [G12A A15G] stands 0.843; under GUUCCGUUGGCAUAAUGGUCACGCGUCUCCCUCCUAAGGAGAAGACUGCGGGUUCGAGUCGCGUAAGGAACG [G12A A20C C61G C66A], at most 0.5.

Turning to GUUCCGUUGGCAUUAUGGUAACGCGUCUCCCUCCUAAGGAGAAGACUGCGGGUUCGAGUCCCGUAAGGAACG [G12A A14U C66A], the yeast fitness was at most 0.5. Under GUUCCGUUGGCAUAAUGGUCACGCGUCUCCCUCCUAAGGAGAAGACUGCGGGUCCGAGUCCUGUACGGAGCG [G12A A20C U54C C62U A70G] stands at most 0.5; under GUUCCGUUGGUGUAAUGGUAACGCGUCUCCCUCCUAAGGAGAAGACUGCGGGUCCGAGUCCCGUACGGAACG [C11U U54C], 0.844. Under GUUCCGUUGGUGUAAUGGUAACGCGUCUCCCUCCUAAGGAGAAGACUGCGGGUACGAGUCCCGUACGGAACG [C11U U54A] stands 0.733.

GUUCCGUUGGUGUAAUGGUAACGCGUCUCCCUCCUAAGGAGAAGACUGCGGGUUCGAGACCCGUACAGAACG [C11U U59A G67A]: the yeast fitness stood at 0.542. The figure for GUUCCGUUGGCAUGAUGGUAACGCGUCUCCCUCCUUAGGAGAAGAAUGCGGGUUCGAGUCCCGUACGGAACG [G12A A14G A36U C46A] is at most 0.5; for GUUCCGUUGGCAUAAUGGUUACGCGUCUCCCUCCUAAGGAGAAGACUGCGGGUUCCACUCCCGUACGGAACG [G12A A20U G56C G58C] it is at most 0.5; for GUUCCGUUGGCAUCAUGGUAACGCGUCUCCCUCCUAAGGAGAAGACUGCGGGUUCGAGUCCCGUACGGAACG [G12A A14C] it is 0.796. Under GUUCCGUUGGCAUAAUGGUUACGCGUCUCCAUCCUAAGGAGAAGACUGCGGAUUCGAGUCCCGUAUGGAACG [G12A A20U C31A G52A C66U] stands at most 0.5. Under GUUCCGUUGGCAUAAUGGUAGCGGGUCGCCCUCCUAAGGAGAAGACUGCGGGUUCGAGUCCCGUACGGAACG [G12A A21G C24G U28G] stands 0.992; under GUUCCGUUGGCAUCAUGGUAACGCGUCUCCUUCCUAAGGAGAAGACUGGGGGUUCGAGUACCGUACGGAACG [G12A A14C C31U C49G C60A], at most 0.5.

In the case of GUUCCGUUGGCAUAAUGGUUACGCGUCUCCCUCAUAAGGAGAAGACUGCGGGUUGGAGUCCCGUAAGGAACG [G12A A20U C34A C55G C66A], the yeast fitness was at most 0.5. Under GUUCCGUUGGCAUAAUGGUGACGCGCCUCCGUUCUAAGGAGUAGACUGCGGGUUCGAGUCCCGUACGGAACG [G12A A20G U26C C31G C33U A42U] stands at most 0.5; under GUUCCGUUGGCAUAUUGGUAAAGCGACUCCCUCCUAAGGAGAAGACUGCGGGUUCGAAUCCCGUACGGAACG [G12A A15U C22A U26A G58A], 0.629.

With GUUCCGUUGGCAUGAUGGUAACGCGUCUCGCUCCUAAGGAGAAGAAUGCGGGUUCGAGUCCCGUACUGAACG [G12A A14G C30G C46A G67U], the yeast fitness was at most 0.5. The figure for GUUCCGUUGGCAUACUGGUAACGCGUCUCCCUCCUAAGCAGAAGAUUGCGGGUUCGAGUCCCGUACGGAACG [G12A A15C G39C C46U] is at most 0.5; for GUUCCGUUGGCAUAAUGGUUACGCCUCUCCCUCCUAAGGAGAAGACUGCGGGAUCGAGUCCCGUACGGAACG [G12A A20U G25C U53A] it is 0.599. Under GUUCCGUUGGUGUAAUGGUAACGCGUCUCCCUCCUAAGGAGAAGACCGCGGGUUCGAGUCCCGUACAGAACG [C11U U47C G67A] stands 0.783; under GUUCCGUUGGCAUACUGGUAACGCGUCUCCCUCCUAAGGAGAAGACUGCGGGUUCGAGUCCUGUAGGGAGCG [G12A A15C C62U C66G A70G], 0.562. The figure for GUUCCGUUGGCAUACUGGUAACGCGUCUCCCUCCUAAGGAGAAGAGUGCGGGUUCGAGUCCCGUACGGAACG [G12A A15C C46G] is 0.567; for GUUCCGUUGGCAUAAUGGUGACGCGUCUCCCUCCUAAGGAGAAGUCUGGGGCUUCGAGUCCCGUACGGAACG [G12A A20G A45U C49G G52C] it is at most 0.5.
